From ChEMBL document CHEMBL4814052, “Isatin-derived azoles as new potential antimicrobial agents: Design, synthesis and biological evaluation” (2021)
≈ marks a conversion by molar mass, not a printed value. Calls of active or inactive are those of the source. No cut-off for these calls is given here.

Legend:
[1] = tested on: Pseudomonas aeruginosa; assay: Antibacterial activity against Pseudomonas aeruginosa by broth microdilution method; assay type: functional
[2] = tested on: Pseudomonas aeruginosa; assay: Antibacterial activity against Pseudomonas aeruginosa ATCC 27853 by broth microdilution method; assay type: functional
[3] = tested on: Acinetobacter baumannii; assay: Antibacterial activity against Acinetobacter baumannii by broth microdilution method; assay type: functional
[4] = tested on: Escherichia coli; assay: Antibacterial activity against Escherichia coli ATCC 25922 by broth microdilution method; assay type: functional
[5] = tested on: Escherichia coli; assay: Antibacterial activity against Escherichia coli by broth microdilution method; assay type: functional
[6] = tested on: Staphylococcus aureus; assay: Antibacterial activity against Staphylococcus aureus by broth microdilution method; assay type: functional
[7] = tested on: Enterococcus faecalis; assay: Antibacterial activity against Enterococcus faecalis by broth microdilution method; assay type: functional
[8] = tested on: Staphylococcus aureus; assay: Antibacterial activity against Staphylococcus aureus ATCC 29213 by broth microdilution method; assay type: functional
[9] = tested on: Klebsiella pneumoniae; assay: Antibacterial activity against Klebsiella pneumonia by broth microdilution method; assay type: functional
[10] = tested on: Staphylococcus aureus; assay: Antibacterial activity against Staphylococcus aureus ATCC 25923 by broth microdilution method; assay type: functional
[11] = tested on: Staphylococcus aureus; assay: Antibacterial activity against methicillin resistant Staphylococcus aureus by broth microdilution method; assay type: functional
[12] = tested on: Candida tropicalis; assay: Antifungal activity against Candida tropicalis; assay type: functional
[13] = tested on: Escherichia coli; assay: Antibacterial activity against Escherichia coli ATCC 25922 measured after 10 passages by broth microdilution method; assay type: functional, organism-based
[14] = tested on: Enterococcus faecalis; assay: Bactericidal activity against Enterococcus faecalis by broth microdilution method; assay type: functional, organism-based
[15] = tested on: Escherichia coli; assay: Potency index, ratio of MIC of norfloxacin to MIC of compound for antibacterial activity against Escherichia coli ATCC 25922 by broth microdilution method; assay type: functional
[16] = tested on: Candida parapsilosis; assay: Fungicidal activity against Candida parapsilosis ATCC 22019 assessed as […] by broth microdilution method
[17] = tested on: Calf thymus DNA; assay: Binding affinity to calf thymus DNA assessed as reduction in neutral red-DNA complex formation by competitive binding assay; assay type: nucleic-acid assay; details: Bos taurus
[18] = tested on: Candida tropicalis; assay: Fungicidal activity against Candida tropicalis by broth microdilution method; assay type: functional, organism-based
[19] = tested on: Calf thymus DNA; assay: Binding affinity to calf thymus DNA assessed as hyperchromic effect by UV-Vis spectroscopy; assay type: nucleic-acid assay; details: Bos taurus
Procedure, shortened: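 UV-Vis absorbance of the compound–DNA mixture is compared with the summed absorbances of free DNA and free compound. Hyperchromism is read as higher absorbance of the mixture than that sum.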

[20] = tested on: Escherichia coli; assay: Antibacterial activity against Escherichia coli ATCC 25922 measured after 6 passages by broth microdilution method; assay type: functional, organism-based

Row | Compound | MIC [1] [µg/mL] | MIC [2] [µg/mL] | MIC [3] [µg/mL] | MIC [4] [µg/mL] | MIC [5] [µg/mL] | MIC [6] [µg/mL] | MIC [7] [µg/mL] | MIC [8] [µg/mL] | MIC [9] [µg/mL] | MIC [10] [µg/mL] | MIC [11] [µg/mL] | other results
1 | Cc1ncc([N+](=O)[O-])n1CCN1C(=O)C(=O)c2ccccc21 | 64 (≈ 213 µM) | 256 (≈ 853 µM) | 128 (≈ 426 µM) | 128 (≈ 426 µM) | 128 (≈ 426 µM) | 128 (≈ 426 µM) | 128 (≈ 426 µM) | 128 (≈ 426 µM) | 64 (≈ 213 µM) | 256 (≈ 853 µM) | 128 (≈ 426 µM) | –
2 | O=C(/C=C1\C(=O)N(CCn2cncn2)c2ccccc21)c1ccc(Cl)cc1 | 512 (≈ 1350 µM) | 512 (≈ 1350 µM) | > 512 | 64 (≈ 169 µM) | 512 (≈ 1350 µM) | 512 (≈ 1350 µM) | 32 (≈ 84.5 µM) | 64 (≈ 169 µM) | 128 (≈ 338 µM) | 128 (≈ 338 µM) | 32 (≈ 84.5 µM) | –
3 | CC(=O)/C=C1\C(=O)N(CCn2cncn2)c2ccccc21 | 32 (≈ 113 µM) | 32 (≈ 113 µM) | 64 (≈ 227 µM) | 1 (≈ 3.54 µM) | 64 (≈ 227 µM) | 64 (≈ 227 µM) | 32 (≈ 113 µM) | 64 (≈ 227 µM) | 32 (≈ 113 µM) | 128 (≈ 453 µM) | 128 (≈ 453 µM) | MIC [12]: 8 µg/mL (≈ 28.3 µM); Activity [13]: Active; Activity [14]: inactive; Ratio [15]: 8; Ratio [16]: 4; Activity [17]: Active; Activity [18]: inactive; Activity [19]: Active
4 | O=C1C(=O)N(CCn2nnc3ccccc32)c2ccccc21 | 256 (≈ 876 µM) | 256 (≈ 876 µM) | 128 (≈ 438 µM) | 128 (≈ 438 µM) | 128 (≈ 438 µM) | 256 (≈ 876 µM) | 512 (≈ 1750 µM) | 256 (≈ 876 µM) | 256 (≈ 876 µM) | 256 (≈ 876 µM) | 128 (≈ 438 µM) | –
5 | OC(Cn1cncn1)(Cn1cncn1)c1ccc(F)cc1F | – | – | – | – | – | – | – | – | – | – | – | Activity [12]: Active
6 | Cc1ccc(C(=O)CC2(O)C(=O)N(CCn3cncn3)c3ccccc32)cc1 (stereo not given) | 512 (≈ 1360 µM) | 256 (≈ 680 µM) | 128 (≈ 340 µM) | 512 (≈ 1360 µM) | 128 (≈ 340 µM) | 256 (≈ 680 µM) | 128 (≈ 340 µM) | 128 (≈ 340 µM) | 256 (≈ 680 µM) | 256 (≈ 680 µM) | 256 (≈ 680 µM) | –
7 | O=C1C(O)c2ccccc2N1CCn1cncn1 (stereo not given) | 256 (≈ 1050 µM) | 128 (≈ 524 µM) | 64 (≈ 262 µM) | 256 (≈ 1050 µM) | 128 (≈ 524 µM) | 128 (≈ 524 µM) | 128 (≈ 524 µM) | 64 (≈ 262 µM) | 128 (≈ 524 µM) | 64 (≈ 262 µM) | 128 (≈ 524 µM) | –
8 | CC(=O)CC1(O)C(=O)N(CCn2cncn2)c2ccccc21 (stereo not given) | 256 (≈ 852 µM) | 256 (≈ 852 µM) | 256 (≈ 852 µM) | 512 (≈ 1700 µM) | 256 (≈ 852 µM) | 256 (≈ 852 µM) | 256 (≈ 852 µM) | 256 (≈ 852 µM) | 256 (≈ 852 µM) | 256 (≈ 852 µM) | 256 (≈ 852 µM) | –
9 | O=C(CC1(O)C(=O)N(CCn2cncn2)c2ccccc21)c1ccc(Cl)cc1 (stereo not given) | 512 (≈ 1290 µM) | 128 (≈ 323 µM) | 64 (≈ 161 µM) | 512 (≈ 1290 µM) | 128 (≈ 323 µM) | 128 (≈ 323 µM) | 256 (≈ 645 µM) | 128 (≈ 323 µM) | 256 (≈ 645 µM) | 256 (≈ 645 µM) | 128 (≈ 323 µM) | –
10 | CCn1cc(C(=O)O)c(=O)c2cc(F)c(N3CCNCC3)cc21 [NORFLOXACIN] | 2 (≈ 6.26 µM) | 2 (≈ 6.26 µM) | 8 (≈ 25.1 µM) | 8 (≈ 25.1 µM) | 16 (≈ 50.1 µM) | 1 (≈ 3.13 µM) | 4 (≈ 12.5 µM) | 2 (≈ 6.26 µM) | 4 (≈ 12.5 µM) | 1 (≈ 3.13 µM) | 8 (≈ 25.1 µM) | Activity [20]: inactive
11 | O=C(CC1(O)C(=O)N(CCn2cncn2)c2ccccc21)c1ccccc1 (stereo not given) | 512 (≈ 1410 µM) | 512 (≈ 1410 µM) | 64 (≈ 177 µM) | 512 (≈ 1410 µM) | 256 (≈ 706 µM) | 128 (≈ 353 µM) | 256 (≈ 706 µM) | 256 (≈ 706 µM) | 256 (≈ 706 µM) | 256 (≈ 706 µM) | 128 (≈ 353 µM) | –
